From ChEMBL document CHEMBL4819149, “A facile reaction to access novel structural sulfonyl-hybridized imidazolyl ethanols as potential DNA-targeting antibacterial agents” (Bioorg Med Chem Lett, 2021)
Values after ≈ are worked out from the molar mass of the structure shown. Active and inactive are the calls of the source. No cut-off for these calls is given here.

Experiments:
Klebsiella pneumoniae = assay: Antibacterial activity against Klebsiella pneumonia assessed as bacterial growth inhibition by broth microdilution method; format: functional
Summary of the method: (§1)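 MIC values reported in µg/mL, determined by broth microdilution in microdilution plates.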

Staphylococcus aureus [1] = assay: Antibacterial activity against Staphylococcus aureus ATCC 29213 assessed as bacterial growth inhibition by broth microdilution method; format: functional; summary of the method: as §1
Escherichia coli [2] = assay: Antibacterial activity against Escherichia coli assessed as bacterial growth inhibition by broth microdilution method; format: functional; summary of the method: as §1
Staphylococcus aureus [3] = assay: Antibacterial activity against methicillin-resistant Staphylococcus aureus assessed as bacterial growth inhibition by broth microdilution method; format: functional
Summary of the method: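 MIC read by micro broth dilution; values given in μg/mL.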

Acinetobacter baumannii = assay: Antibacterial activity against Acinetobacter baumannii assessed as bacterial growth inhibition by broth microdilution method; format: functional; summary of the method: as §1
Staphylococcus aureus [4] = assay: Antibacterial activity against Staphylococcus aureus ATCC 25923 assessed as bacterial growth inhibition by broth microdilution method; format: functional; summary of the method: as §1
Enterococcus faecalis [5] = assay: Antibacterial activity against Enterococcus faecalis assessed as bacterial growth inhibition by broth microdilution method; format: functional; summary of the method: as §1
Staphylococcus aureus [6] = assay: Antibacterial activity against Staphylococcus aureus assessed as bacterial growth inhibition by broth microdilution method; format: functional; summary of the method: as §1
Pseudomonas aeruginosa [7] = assay: Antibacterial activity against Pseudomonas aeruginosa assessed as bacterial growth inhibition by broth microdilution method; format: functional; summary of the method: as §1
Pseudomonas aeruginosa [8] = assay: Antibacterial activity against Pseudomonas aeruginosa ATCC 27853 assessed as bacterial growth inhibition by broth microdilution method; format: functional; summary of the method: as §1
Escherichia coli [9] = assay: Antibacterial activity against Escherichia coli ATCC 25922 assessed as bacterial growth inhibition by broth microdilution method; format: functional; summary of the method: as §1
Staphylococcus aureus [10] = assay: Potency index, ratio of norfloxacin MIC to test compound MIC for methicillin-resistant Staphylococcus aureus assessed as bacterial growth inhibition by broth microdilution method; format: functional
DNA [11] = assay: Binding affinity to DNA (unknown origin) assessed as increase in maximum absorption peak of DNA at 260 nm by UV-vis spectrophotometric analysis; format: nucleic-acid assay
Summary of the method: (§2)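 DNA UV-vis absorption spectra were recorded with increasing test compound concentration, following the 260 nm peak intensity and position. Hypochromism was judged by comparing the summed absorbance of free DNA and free compound with the measured absorbance of the compound-DNA complex.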

Enterococcus faecalis [12] = assay: Potency index, ratio of sulfathiazole MIC to test compound MIC for Enterococcus faecalis assessed as bacterial growth inhibition by broth microdilution method; format: functional
Calf thymus DNA = assay: Binding affinity to calf thymus DNA assessed as DNA intercalation by competitive neutral red dye displacement based UV-Vis absorbance analysis; settings: Bos taurus
Summary of the method: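 Neutral red (NR) competition: absorbance around 530 nm was followed with test compound and increasing calf thymus DNA, compared against free NR titrated with increasing calf thymus DNA.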

Staphylococcus aureus [13] = assay: Potency index, ratio of sulfathiazole MIC to test compound MIC for methicillin-resistant Staphylococcus aureus assessed as bacterial growth inhibition by broth microdilution method; format: functional
DNA [14] = assay: Binding affinity to methicillin-resistant Staphylococcus aureus DNA assessed as DNA intercalation by competitive neutral red dye displacement based UV-Vis absorbance analysis; format: nucleic-acid assay
DNA [15] = assay: Binding affinity to DNA (unknown origin) assessed as hypochromic shift by UV-vis spectrophotometric analysis; format: nucleic-acid assay; summary of the method: as §2
Staphylococcus aureus [16] = assay: Antibacterial activity against methicillin-resistant Staphylococcus aureus measured after 13 passages by broth microdilution method; format: functional, organism-based
DNA [17] = assay: Binding affinity to DNA (unknown origin) assessed as red shift in absorption maxima by UV-vis spectrophotometric analysis; format: nucleic-acid assay; summary of the method: as §2
[18] = Cytotoxicity against human […] assessed as reduction in cell viability at 100 ug/ml by MTT assay; format: cell-based; settings: dose 100 µg/ml
Summary of the method: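 Endothelial […] were exposed to a range of compound concentrations up to 100 µg/mL, and viability was read by MTT assay.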

SMILES | MIC (Klebsiella pneumoniae) | MIC (Staphylococcus aureus [1]) | MIC (Escherichia coli [2]) | MIC (Staphylococcus aureus [3]) | MIC (Acinetobacter baumannii) | MIC (Staphylococcus aureus [4]) | MIC (Enterococcus faecalis [5]) | MIC (Staphylococcus aureus [6]) | MIC (Pseudomonas aeruginosa [7]) | MIC (Pseudomonas aeruginosa [8]) | MIC (Escherichia coli [9]) | other results
Cc1nc(I)cn1C(CO)CS(=O)(=O)c1ccc(N)cc1 (configuration not stated) | 64 µg/mL (≈ 152 µM) | 64 µg/mL (≈ 152 µM) | 128 µg/mL (≈ 304 µM) | 32 µg/mL (≈ 76 µM) | 32 µg/mL (≈ 76 µM) | 64 µg/mL (≈ 152 µM) | 64 µg/mL (≈ 152 µM) | 64 µg/mL (≈ 152 µM) | 128 µg/mL (≈ 304 µM) | 32 µg/mL (≈ 76 µM) | 32 µg/mL (≈ 76 µM) | –
CCc1nc(C)cn1C(CO)CS(=O)(=O)c1ccc(NC(C)=O)cc1 (configuration not stated) | 128 µg/mL (≈ 350 µM) | 32 µg/mL (≈ 87.6 µM) | 64 µg/mL (≈ 175 µM) | 4 µg/mL (≈ 10.9 µM) | 64 µg/mL (≈ 175 µM) | 128 µg/mL (≈ 350 µM) | 16 µg/mL (≈ 43.8 µM) | 64 µg/mL (≈ 175 µM) | 128 µg/mL (≈ 350 µM) | 32 µg/mL (≈ 87.6 µM) | 32 µg/mL (≈ 87.6 µM) | Ratio (Staphylococcus aureus [10]): 2; Activity (DNA [11]): Active; Ratio (Enterococcus faecalis [12]): 32; Activity (Calf thymus DNA): inactive; Ratio (Staphylococcus aureus [13]): 16; Activity (DNA [14]): Active; Activity (DNA [15]): Active; Activity (Staphylococcus aureus [16]): Active; Activity (DNA [17]): Active; Activity [18]: Non-Toxic
CCc1nc(C)cn1C(CO)CS(=O)(=O)c1ccc(N)cc1 (configuration not stated) | 128 µg/mL (≈ 396 µM) | 128 µg/mL (≈ 396 µM) | 64 µg/mL (≈ 198 µM) | 16 µg/mL (≈ 49.5 µM) | 64 µg/mL (≈ 198 µM) | 64 µg/mL (≈ 198 µM) | 16 µg/mL (≈ 49.5 µM) | 64 µg/mL (≈ 198 µM) | 128 µg/mL (≈ 396 µM) | 32 µg/mL (≈ 98.9 µM) | 32 µg/mL (≈ 98.9 µM) | –
Cc1nccn1C(CO)CS(=O)(=O)c1ccc(N)cc1 (configuration not stated) | 128 µg/mL (≈ 433 µM) | 64 µg/mL (≈ 217 µM) | 128 µg/mL (≈ 433 µM) | 16 µg/mL (≈ 54.2 µM) | 16 µg/mL (≈ 54.2 µM) | 64 µg/mL (≈ 217 µM) | 8 µg/mL (≈ 27.1 µM) | 128 µg/mL (≈ 433 µM) | 128 µg/mL (≈ 433 µM) | 64 µg/mL (≈ 217 µM) | 32 µg/mL (≈ 108 µM) | –
CC(=O)Nc1ccc(S(=O)(=O)CC(CO)n2cc(I)nc2C)cc1 (configuration not stated) | 256 µg/mL (≈ 553 µM) | 64 µg/mL (≈ 138 µM) | 64 µg/mL (≈ 138 µM) | 64 µg/mL (≈ 138 µM) | 64 µg/mL (≈ 138 µM) | 64 µg/mL (≈ 138 µM) | 256 µg/mL (≈ 553 µM) | 64 µg/mL (≈ 138 µM) | 256 µg/mL (≈ 553 µM) | 32 µg/mL (≈ 69.1 µM) | 32 µg/mL (≈ 69.1 µM) | –
CC(=O)Nc1ccc(S(=O)(=O)CC(CO)n2ccnc2C)cc1 (configuration not stated) | 128 µg/mL (≈ 379 µM) | 32 µg/mL (≈ 94.8 µM) | 64 µg/mL (≈ 190 µM) | 8 µg/mL (≈ 23.7 µM) | 16 µg/mL (≈ 47.4 µM) | 64 µg/mL (≈ 190 µM) | 64 µg/mL (≈ 190 µM) | 64 µg/mL (≈ 190 µM) | 128 µg/mL (≈ 379 µM) | 64 µg/mL (≈ 190 µM) | 32 µg/mL (≈ 94.8 µM) | –
CCc1nc(I)cn1C(CO)CS(=O)(=O)c1ccc(N)cc1 (configuration not stated) | 256 µg/mL (≈ 588 µM) | 64 µg/mL (≈ 147 µM) | 64 µg/mL (≈ 147 µM) | 16 µg/mL (≈ 36.8 µM) | 64 µg/mL (≈ 147 µM) | 64 µg/mL (≈ 147 µM) | 64 µg/mL (≈ 147 µM) | 64 µg/mL (≈ 147 µM) | 256 µg/mL (≈ 588 µM) | 32 µg/mL (≈ 73.5 µM) | 32 µg/mL (≈ 73.5 µM) | –
CC(=O)Nc1ccc(S(=O)(=O)CC(CO)n2cnc(C)c2)cc1 (configuration not stated) | 32 µg/mL (≈ 94.8 µM) | 32 µg/mL (≈ 94.8 µM) | 64 µg/mL (≈ 190 µM) | 16 µg/mL (≈ 47.4 µM) | 64 µg/mL (≈ 190 µM) | 64 µg/mL (≈ 190 µM) | 64 µg/mL (≈ 190 µM) | 128 µg/mL (≈ 379 µM) | 128 µg/mL (≈ 379 µM) | 32 µg/mL (≈ 94.8 µM) | 64 µg/mL (≈ 190 µM) | –
CCc1nccn1C(CO)CS(=O)(=O)c1ccc(NC(C)=O)cc1 (configuration not stated) | 128 µg/mL (≈ 364 µM) | 16 µg/mL (≈ 45.5 µM) | 64 µg/mL (≈ 182 µM) | 32 µg/mL (≈ 91.1 µM) | 16 µg/mL (≈ 45.5 µM) | 64 µg/mL (≈ 182 µM) | 32 µg/mL (≈ 91.1 µM) | 64 µg/mL (≈ 182 µM) | 256 µg/mL (≈ 728 µM) | 64 µg/mL (≈ 182 µM) | 32 µg/mL (≈ 91.1 µM) | –
CC(C)c1nccn1C(CO)CS(=O)(=O)c1ccc(N)cc1 (configuration not stated) | 64 µg/mL (≈ 198 µM) | 64 µg/mL (≈ 198 µM) | 128 µg/mL (≈ 396 µM) | 16 µg/mL (≈ 49.5 µM) | 32 µg/mL (≈ 98.9 µM) | 32 µg/mL (≈ 98.9 µM) | 8 µg/mL (≈ 24.7 µM) | 128 µg/mL (≈ 396 µM) | 256 µg/mL (≈ 792 µM) | 64 µg/mL (≈ 198 µM) | 64 µg/mL (≈ 198 µM) | –
CC(=O)Nc1ccc(S(=O)(=O)CC(CO)n2cnc(I)c2)cc1 (configuration not stated) | 64 µg/mL (≈ 142 µM) | 64 µg/mL (≈ 142 µM) | 128 µg/mL (≈ 285 µM) | 32 µg/mL (≈ 71.2 µM) | 32 µg/mL (≈ 71.2 µM) | 64 µg/mL (≈ 142 µM) | 64 µg/mL (≈ 142 µM) | 64 µg/mL (≈ 142 µM) | 32 µg/mL (≈ 71.2 µM) | 32 µg/mL (≈ 71.2 µM) | 32 µg/mL (≈ 71.2 µM) | –
CCc1nccn1C(CO)CS(=O)(=O)c1ccc(N)cc1 (configuration not stated) | 128 µg/mL (≈ 414 µM) | 64 µg/mL (≈ 207 µM) | 64 µg/mL (≈ 207 µM) | 16 µg/mL (≈ 51.7 µM) | 64 µg/mL (≈ 207 µM) | 64 µg/mL (≈ 207 µM) | 16 µg/mL (≈ 51.7 µM) | 64 µg/mL (≈ 207 µM) | 256 µg/mL (≈ 827 µM) | 32 µg/mL (≈ 103 µM) | 32 µg/mL (≈ 103 µM) | –
